Measurements: ChEMBL document CHEMBL2069262, “Stimulation of Glucose-Dependent Insulin Secretion by a Potent, Selective sst3 Antagonist” (ACS Med Chem Lett, 2012)
The source made the active and inactive calls. The calls are words filed in the database; no cut-off is given here. Positions of bridges follow the written chain, without caps; N, C: chain ends. Non-standard residues stand in square brackets, D forms with d. Residues, ends and D or L forms follow the SMILES beside them. *: point of attachment. Threoninol(2S,3R) = C[C@@H](O)[C@H](CO)N*

Experiments:
[1] = Inhibition of glucose-stimulated insulin secretion in C57BL/6J mouse pancreatic islets at 50 nM after 1 hr by ELISA; assay type: functional, Pancreatic islet; parameters: scale not given: the % may be the effect or the level left
Procedure, shortened: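 Islets isolated from normal C57BL/6J mice were incubated at basal (2 mM) and stimulatory (16 mM) glucose, and insulin secretion was measured. DMSO served as the negative control and GLP-1 at 10 nM as the positive control. n = 4.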

[2] = biological target: Voltage-gated inwardly rectifying potassium channel KCNH2 (Homo sapiens, UniProt Q12809); assay: Displacement of [35S]MK499 from human Erg expressed in HEK293 cells after 60 mins by scintillation counting; assay type: cell-based
[3] = biological target: T1, Somatostatin receptor type 3 (Homo sapiens, UniProt P32745); assay: Displacement of [125I]SS-14 from human SST3 receptor expressed in CHO cells after 60 mins by scintillation counting; assay type: cell-based
[4] = biological target: T1, Somatostatin receptor type 3; assay type: functional, cell-based, CHO
[5] = biological target: Voltage-gated L-type calcium channel (Homo sapiens, UniProt Q13936+Q13698+Q01668+O60840); assay: Binding affinity to L-type calcium channel
[6] = Clearance in C57BL/6N mouse at 1 mg/kg, iv and 2 mg/kg, po; assay type: ADME, organism-based; conditions: in vivo
[7] = biological target: Somatostatin receptor type 1 (Mus musculus, UniProt P30873); assay: Binding affinity to mouse SST1 receptor expressed in CHO cells; assay type: cell-based
[8] = biological target: T2, Somatostatin receptor type 3 (Mus musculus, UniProt P30935); assay: Displacement of [125I]SS-14 from mouse SST3 receptor expressed in CHO cells after 60 mins by scintillation counting; assay type: cell-based
Procedure, shortened: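 Competition binding at mouse sst3, read at steady-state equilibrium. Read-out is IC50.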

[9] = biological target: Somatostatin receptor type 5 (Homo sapiens, UniProt P35346); assay: Binding affinity to human SST5 receptor expressed in CHO cells; assay type: cell-based
Mus musculus [10] = assay: Antidiabetic activity in sst3-knockout lean C57BL/6N mouse assessed as elevation in plasma insulin level at 10 mg/kg, po administered 1 hr before dextrose challenge measured after 10 mins; assay type: functional, organism-based; parameters: dose 10 mg/kg
Procedure, shortened: (§1)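 Wild-type and sst3 knockout mice were predosed at −60 min with 10 mg/kg, then given a dextrose challenge. Plasma insulin was measured 10 min after dextrose. n = 5.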

[11] = biological target: T3, Somatostatin receptor type 5 (Mus musculus, UniProt O08858); assay: Binding affinity to mouse SST5 receptor expressed in CHO cells; assay type: cell-based
T3 sequence (O08858 whole entry): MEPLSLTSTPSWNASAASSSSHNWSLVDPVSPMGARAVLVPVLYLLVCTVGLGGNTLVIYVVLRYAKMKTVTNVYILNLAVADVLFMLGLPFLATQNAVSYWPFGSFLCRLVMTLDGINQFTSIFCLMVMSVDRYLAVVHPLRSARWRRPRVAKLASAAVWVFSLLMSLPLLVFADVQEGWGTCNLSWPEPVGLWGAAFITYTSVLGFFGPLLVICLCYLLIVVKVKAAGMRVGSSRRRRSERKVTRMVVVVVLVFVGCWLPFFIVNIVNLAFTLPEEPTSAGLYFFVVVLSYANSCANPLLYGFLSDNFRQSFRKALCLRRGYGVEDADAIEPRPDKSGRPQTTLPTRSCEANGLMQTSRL

Mus musculus [12] = assay: Dose normalized AUC in C57BL/6N mouse at 2 mg/kg, po; assay type: ADME, organism-based; parameters: dose 2 mg/kg, route oral; conditions: in vivo
[13] = Activation of glucose-stimulated insulin secretion in C57BL/6J mouse pancreatic islets at 10 uM after 1 hr by ELISA in presence of 16 mM glucose and 50 nM sst3 agonist octreotide; assay type: functional; conditions: Pancreatic islet
Procedure, shortened: (§2)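 Pancreatic islets were isolated from normal C57BL/6J mice. Insulin secretion was measured at 2 and 16 mM glucose. Treatments were test agent at 10 μM, octreotide at 50 nM, the two combined, DMSO as negative control and GLP-1 at 10 nM as positive control. n = 4.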

[14] = biological target: T2, Somatostatin receptor type 3; assay: Antagonist activity at mouse SST3 receptor expressed in CHO cells assessed as inhibition of forskolin/SS-14-stimulated cAMP accumulation preincubated for 15 mins before SS-14 challenge measured after 1 hr by time-resolved fluorescence analysis; assay type: functional, cell-based
Procedure, shortened: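 Functional antagonism at mouse sst3 against SS-14, run as a cAMP accumulation challenge after the test molecule is prebound. Read-out is IC50.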

[15] = biological target: Somatostatin receptor type 4 (Mus musculus, UniProt P49660); assay: Binding affinity to mouse SST4 receptor expressed in CHO cells; assay type: cell-based
[16] = biological target: Somatostatin receptor type 4 (Homo sapiens, UniProt P31391); assay: Binding affinity to human SST4 receptor expressed in CHO cells; assay type: cell-based
Mus musculus [17] = assay: Antidiabetic activity in sst3-knockout lean C57BL/6N mouse assessed as reduction in dextrose-induced glucose excursion at 10 mg/kg, po administered 1 hr before dextrose challenge measured by intraperitoneal glucose tolerance test; assay type: functional, organism-based; parameters: dose 10 mg/kg
Procedure, shortened: (§3)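 Wild-type and sst3 knockout mice were studied side by side in an ipGTT. They were predosed with 10 mg/kg 1 h before a 2 g/kg dextrose challenge. Read-out was total blood glucose AUC, compared with dextrose alone.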

Mus musculus [18] = assay: Antidiabetic activity in sst3-wild-type lean C57BL/6N mouse assessed as reduction in dextrose-induced glucose excursion at 10 mg/kg, po administered 1 hr before dextrose challenge measured by intraperitoneal glucose tolerance test; assay type: functional; parameters: scale not given: the % may be the effect or the level left; procedure, shortened: as §3
Mus musculus [19] = assay: Antidiabetic activity in lean C57BL/6N mouse assessed as reduction in dextrose-induced glucose excursion at 2 mg/kg, po administered 1 hr before dextrose challenge measured by intraperitoneal glucose tolerance test; assay type: functional; parameters: scale not given: the % may be the effect or the level left
Procedure, shortened: (§4)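 Lean C57BL/6N Tac mice were fasted 5–6 h, then given test agent at 2 or 10 mg/kg 1 h before a dextrose challenge. Glucose tolerance was tested with ip dextrose (ipGTT) or oral dextrose (OGTT). Blood glucose excursion was followed and compared with dextrose alone.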

[20] = biological target: Somatostatin receptor type 1 (Homo sapiens, UniProt P30872); assay: Binding affinity to human SST1 receptor expressed in CHO cells; assay type: cell-based
[21] = Volume of distribution at steady state in C57BL/6N mouse at 1 mg/kg, iv and 2 mg/kg, po; assay type: ADME, organism-based; conditions: in vivo, read-out: Vdss
Mus musculus [22] = assay: Antidiabetic activity in lean C57BL/6N mouse assessed as reduction in dextrose-induced glucose excursion at 2 mg/kg, po administered 1 hr before dextrose challenge measured by oral glucose tolerance test; assay type: functional; parameters: scale not given: the % may be the effect or the level left; procedure, shortened: as §4
Mus musculus [23] = assay: Antidiabetic activity in wild-type lean C57BL/6N mouse assessed as elevation in plasma insulin level at 10 mg/kg, po administered 1 hr before dextrose challenge measured after 10 mins; assay type: functional; procedure, shortened: as §1
[24] = Half life in C57BL/6N mouse at 1 mg/kg, iv and 2 mg/kg, po; assay type: ADME, organism-based; conditions: in vivo
Mus musculus [25] = assay: Antidiabetic activity in lean C57BL/6N mouse assessed as reduction in dextrose-induced glucose excursion at 10 mg/kg, po administered 1 hr before dextrose challenge measured by intraperitoneal glucose tolerance test; assay type: functional; parameters: scale not given: the % may be the effect or the level left; procedure, shortened: as §4
[26] = biological target: Somatostatin receptor type 2 (Mus musculus, UniProt P30875); assay: Binding affinity to mouse SST2 receptor expressed in CHO cells; assay type: cell-based
Mus musculus [27] = assay: Antidiabetic activity in po dosed lean C57BL/6N mouse assessed as reduction in dextrose-induced glucose excursion administered 1 hr before dextrose challenge measured by glucose tolerance test; assay type: functional, organism-based; procedure, shortened: as §4
[28] = biological target: Somatostatin receptor type 2 (Homo sapiens, UniProt P30874); assay: Binding affinity to human SST2 receptor expressed in CHO cells; assay type: cell-based
Mus musculus [29] = assay: Antidiabetic activity in lean C57BL/6N mouse assessed as reduction in dextrose-induced glucose excursion at 10 mg/kg, po administered 1 hr before dextrose challenge measured by oral glucose tolerance test; assay type: functional; parameters: scale not given: the % may be the effect or the level left; procedure, shortened: as §4
[30] = Oral bioavailability in C57BL/6N mouse at 2 mg/kg; assay type: ADME, organism-based; conditions: in vivo
[31] = Activation of glucose-stimulated insulin secretion in C57BL/6J mouse pancreatic islets at 10 uM after 1 hr by ELISA in presence of 2 mM glucose; assay type: functional; conditions: Pancreatic islet; procedure, shortened: as §2
[32] = Activation of glucose-stimulated insulin secretion in C57BL/6J mouse pancreatic islets at 10 uM after 1 hr by ELISA in presence of 16 mM glucose relative to DMSO; assay type: functional; conditions: Pancreatic islet; procedure, shortened: as §2
[33] = Cmax in C57BL/6N mouse at 2 mg/kg, po; assay type: ADME, organism-based; parameters: dose 2 mg/kg, route oral; conditions: in vivo

Voltage-gated inwardly rectifying potassium channel KCNH2, sequence (Q12809 whole entry): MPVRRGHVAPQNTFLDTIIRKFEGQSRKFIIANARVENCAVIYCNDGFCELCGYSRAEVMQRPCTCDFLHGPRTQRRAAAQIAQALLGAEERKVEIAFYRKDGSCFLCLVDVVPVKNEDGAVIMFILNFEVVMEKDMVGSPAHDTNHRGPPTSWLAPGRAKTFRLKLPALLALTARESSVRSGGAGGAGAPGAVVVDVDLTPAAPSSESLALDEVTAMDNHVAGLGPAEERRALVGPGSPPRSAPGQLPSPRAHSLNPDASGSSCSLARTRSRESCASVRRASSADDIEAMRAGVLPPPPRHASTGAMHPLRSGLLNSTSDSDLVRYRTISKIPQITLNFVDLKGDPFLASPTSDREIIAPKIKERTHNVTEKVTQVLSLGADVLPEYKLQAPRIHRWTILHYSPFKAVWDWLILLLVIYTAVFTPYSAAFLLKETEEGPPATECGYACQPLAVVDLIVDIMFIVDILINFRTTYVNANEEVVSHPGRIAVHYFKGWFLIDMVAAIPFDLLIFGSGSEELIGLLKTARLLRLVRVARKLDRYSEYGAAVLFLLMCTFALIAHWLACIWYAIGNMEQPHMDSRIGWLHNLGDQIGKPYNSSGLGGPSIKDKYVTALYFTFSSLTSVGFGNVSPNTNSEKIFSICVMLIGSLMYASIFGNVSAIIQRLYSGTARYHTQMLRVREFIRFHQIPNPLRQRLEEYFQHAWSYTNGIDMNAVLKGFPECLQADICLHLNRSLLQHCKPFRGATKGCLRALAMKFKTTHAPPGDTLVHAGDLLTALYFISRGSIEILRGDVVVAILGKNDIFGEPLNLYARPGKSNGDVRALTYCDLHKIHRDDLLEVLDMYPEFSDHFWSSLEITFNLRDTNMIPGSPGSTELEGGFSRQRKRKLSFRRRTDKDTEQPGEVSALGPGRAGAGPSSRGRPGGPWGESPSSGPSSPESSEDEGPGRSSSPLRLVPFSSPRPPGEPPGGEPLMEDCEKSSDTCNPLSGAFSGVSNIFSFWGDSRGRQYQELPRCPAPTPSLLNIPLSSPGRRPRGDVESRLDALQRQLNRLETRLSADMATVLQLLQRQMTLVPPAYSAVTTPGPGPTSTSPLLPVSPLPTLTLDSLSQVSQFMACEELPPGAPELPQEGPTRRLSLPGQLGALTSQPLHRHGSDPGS
T1 sequence (P32745 whole entry): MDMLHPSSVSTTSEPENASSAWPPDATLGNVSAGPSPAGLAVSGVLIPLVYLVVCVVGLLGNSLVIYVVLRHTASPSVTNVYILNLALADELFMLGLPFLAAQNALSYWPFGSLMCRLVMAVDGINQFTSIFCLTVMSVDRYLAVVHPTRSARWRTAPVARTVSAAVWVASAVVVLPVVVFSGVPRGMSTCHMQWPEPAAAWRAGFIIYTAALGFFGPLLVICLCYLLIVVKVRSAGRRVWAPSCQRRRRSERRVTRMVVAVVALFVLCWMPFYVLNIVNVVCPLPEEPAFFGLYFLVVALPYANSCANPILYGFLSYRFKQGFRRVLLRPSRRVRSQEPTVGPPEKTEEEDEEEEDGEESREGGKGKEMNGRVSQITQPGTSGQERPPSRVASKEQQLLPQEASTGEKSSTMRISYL
T2 sequence (P30935 whole entry): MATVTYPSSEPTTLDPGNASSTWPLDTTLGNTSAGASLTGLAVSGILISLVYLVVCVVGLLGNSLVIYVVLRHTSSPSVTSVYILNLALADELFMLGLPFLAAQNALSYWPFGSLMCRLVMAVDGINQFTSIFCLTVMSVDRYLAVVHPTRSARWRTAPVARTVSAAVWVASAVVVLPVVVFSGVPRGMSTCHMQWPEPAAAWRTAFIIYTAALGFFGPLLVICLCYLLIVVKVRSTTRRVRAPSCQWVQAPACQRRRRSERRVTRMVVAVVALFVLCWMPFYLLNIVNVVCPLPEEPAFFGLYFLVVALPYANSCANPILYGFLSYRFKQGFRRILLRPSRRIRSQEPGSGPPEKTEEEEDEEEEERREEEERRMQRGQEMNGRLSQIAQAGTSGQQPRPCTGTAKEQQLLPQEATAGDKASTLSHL
Somatostatin receptor type 4 (Mus musculus, UniProt P49660), sequence (P49660 as listed by the source): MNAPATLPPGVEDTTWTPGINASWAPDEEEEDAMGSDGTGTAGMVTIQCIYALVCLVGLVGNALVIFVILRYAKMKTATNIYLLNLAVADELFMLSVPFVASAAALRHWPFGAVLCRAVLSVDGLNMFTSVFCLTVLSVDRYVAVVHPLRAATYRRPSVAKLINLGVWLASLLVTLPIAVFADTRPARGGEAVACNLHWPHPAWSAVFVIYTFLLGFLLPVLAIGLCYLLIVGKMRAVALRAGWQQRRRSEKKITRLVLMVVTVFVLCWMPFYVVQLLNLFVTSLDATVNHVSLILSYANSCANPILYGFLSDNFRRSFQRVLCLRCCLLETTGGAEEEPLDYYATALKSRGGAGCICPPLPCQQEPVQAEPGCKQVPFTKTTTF
Somatostatin receptor type 1 (Homo sapiens, UniProt P30872), sequence (P30872 whole entry): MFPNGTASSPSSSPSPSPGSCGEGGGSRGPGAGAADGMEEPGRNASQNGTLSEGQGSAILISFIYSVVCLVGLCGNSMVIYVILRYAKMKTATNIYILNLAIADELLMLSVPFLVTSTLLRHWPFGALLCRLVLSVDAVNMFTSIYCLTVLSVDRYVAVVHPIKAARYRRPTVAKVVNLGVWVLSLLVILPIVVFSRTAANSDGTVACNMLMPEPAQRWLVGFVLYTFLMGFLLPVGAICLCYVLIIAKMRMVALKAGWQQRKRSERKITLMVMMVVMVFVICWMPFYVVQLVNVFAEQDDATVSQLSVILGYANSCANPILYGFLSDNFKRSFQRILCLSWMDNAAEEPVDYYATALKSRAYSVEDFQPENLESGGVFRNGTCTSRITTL
Somatostatin receptor type 5 (Homo sapiens, UniProt P35346), sequence (P35346 whole entry): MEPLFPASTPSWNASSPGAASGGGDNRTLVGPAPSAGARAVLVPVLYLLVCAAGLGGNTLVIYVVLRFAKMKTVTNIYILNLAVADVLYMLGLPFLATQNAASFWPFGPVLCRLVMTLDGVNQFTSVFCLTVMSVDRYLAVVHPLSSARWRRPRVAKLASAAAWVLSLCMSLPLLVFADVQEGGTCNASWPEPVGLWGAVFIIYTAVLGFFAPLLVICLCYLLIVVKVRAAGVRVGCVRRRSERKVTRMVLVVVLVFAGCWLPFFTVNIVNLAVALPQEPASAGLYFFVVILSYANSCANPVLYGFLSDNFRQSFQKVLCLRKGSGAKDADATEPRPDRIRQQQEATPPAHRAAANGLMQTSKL
Somatostatin receptor type 4 (Homo sapiens, UniProt P31391), sequence (P31391 whole entry): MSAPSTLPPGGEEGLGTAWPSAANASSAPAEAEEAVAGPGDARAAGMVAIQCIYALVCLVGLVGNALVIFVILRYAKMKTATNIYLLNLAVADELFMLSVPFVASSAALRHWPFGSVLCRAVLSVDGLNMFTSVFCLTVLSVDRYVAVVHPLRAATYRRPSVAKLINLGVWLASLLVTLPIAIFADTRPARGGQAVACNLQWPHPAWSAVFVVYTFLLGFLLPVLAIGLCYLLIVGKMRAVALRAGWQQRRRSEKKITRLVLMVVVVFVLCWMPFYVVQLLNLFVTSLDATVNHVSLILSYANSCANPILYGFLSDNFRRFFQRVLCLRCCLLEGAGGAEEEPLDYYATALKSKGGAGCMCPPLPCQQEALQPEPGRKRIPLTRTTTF
Somatostatin receptor type 2 (Homo sapiens, UniProt P30874), sequence (P30874 whole entry): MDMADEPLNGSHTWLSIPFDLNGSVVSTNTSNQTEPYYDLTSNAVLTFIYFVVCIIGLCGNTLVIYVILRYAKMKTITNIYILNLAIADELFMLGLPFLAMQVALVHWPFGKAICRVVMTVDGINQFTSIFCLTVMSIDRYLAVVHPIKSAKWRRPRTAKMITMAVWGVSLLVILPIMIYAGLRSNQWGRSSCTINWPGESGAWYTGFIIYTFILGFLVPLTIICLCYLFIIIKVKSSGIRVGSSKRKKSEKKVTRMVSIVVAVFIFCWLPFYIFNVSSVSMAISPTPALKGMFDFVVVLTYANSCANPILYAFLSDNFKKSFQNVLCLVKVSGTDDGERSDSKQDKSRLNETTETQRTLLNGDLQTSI
Somatostatin receptor type 2 (Mus musculus, UniProt P30875), sequence (P30875 whole entry): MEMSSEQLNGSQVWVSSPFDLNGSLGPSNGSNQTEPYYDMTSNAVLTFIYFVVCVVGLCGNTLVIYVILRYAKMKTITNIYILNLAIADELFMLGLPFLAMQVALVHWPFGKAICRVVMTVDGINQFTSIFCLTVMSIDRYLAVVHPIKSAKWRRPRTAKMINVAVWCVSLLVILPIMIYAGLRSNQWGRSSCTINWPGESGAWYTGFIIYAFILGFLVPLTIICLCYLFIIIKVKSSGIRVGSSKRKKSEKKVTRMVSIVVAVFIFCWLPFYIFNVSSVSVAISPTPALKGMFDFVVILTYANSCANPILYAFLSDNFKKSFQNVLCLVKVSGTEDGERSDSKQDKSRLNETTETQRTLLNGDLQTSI
Somatostatin receptor type 1 (Mus musculus, UniProt P30873), sequence (P30873 whole entry): as the sequence (P30872 whole entry) above, with G25A, G26C, A32S, T385A, T389S counted along it

With C[C@@H](O)[C@H](CO)NC(=O)[C@@H]1CSSC[C@H](NC(=O)[C@H](N)Cc2ccccc2)C(=O)N[C@@H](Cc2ccccc2)C(=O)N[C@H](Cc2c[nH]c3ccccc23)C(=O)N[C@@H](CCCCN)C(=O)N[C@@H]([C@@H](C)O)C(=O)N1 (H-[dF]CF[dW]KTC-{Threoninol(2S,3R)}; disulfide 2-7) the Activity [1] was 39%.

CC(=O)N1CCC(C2N[C@@H](c3nc(-c4ccccc4)c[nH]3)Cc3c2[nH]c2ccccc32)CC1 (stereo not given in full) gave an IC50 [2] of 9800 nM, an IC50 [3] of 16 nM and an IC50 [4] of 46 nM.

CCCCC1(CCCC)N[C@@H](c2nc(-c3ccccc3)c[nH]2)Cc2c1[nH]c1ccccc21 showed an IC50 [5] of 128 nM, an IC50 [2] of 150 nM and a clearance [6] of 126 mL/min/kg.

Molecule [O-][S+]1CCC(C2N[C@@H](c3nc(-c4ccccc4)c[nH]3)Cc3c2[nH]c2ccccc32)CC1 (single isomer, unassigned; isomer 2) has an IC50 [2] of 100 nM, an IC50 [3] of 21 nM and an IC50 [4] of 24 nM.

Molecule [O-][S+]1CCC(C2N[C@@H](c3nc(-c4ccccc4)c[nH]3)Cc3c2[nH]c2ccccc32)CC1 (single isomer, unassigned; isomer 1) has an IC50 [3] of 220 nM and an IC50 [4] of 380 nM.

c1ccc(-c2c[nH]c([C@H]3Cc4c([nH]c5ccccc45)[C@@H](C4CCOCC4)N3)n2)cc1 gave an IC50 [7] of over 10000 nM, an IC50 [8] of 8.9 nM and an IC50 [9] of over 1000 nM. The Activity (Mus musculus [10]) was “inactive”, the IC50 [11] was over 10000 nM and the AUC/dose (Mus musculus [12]) was 1.3 µM·h/mg. For the same molecule, the Activity [13] was “Active”, the IC50 [14] was 16 nM and the IC50 [15] was over 10000 nM. The IC50 [16] was over 1000 nM, the IC50 [5] was 1900 nM and the Activity (Mus musculus [17]) was “inactive”. The Activity (Mus musculus [18]) was 26%, the Activity (Mus musculus [19]) was 58% and the IC50 [20] was over 1000 nM. For the same molecule, the Vd [21] was 1.6 L/kg, the Activity (Mus musculus [22]) was 66% and the Activity (Mus musculus [23]) was 50%. It also gave a half-life [24] of 1.6 h, an IC50 [3] of 14 nM and an Activity (Mus musculus [25]) of 78%. For the same molecule, the IC50 [26] was over 10000 nM, the Activity (Mus musculus [27]) was “Dose-dependent effect” and the IC50 [28] was over 1000 nM. For the same molecule, the Activity (Mus musculus [29]) was 67%, the bioavailability [30] was 45% and the IC50 [4] was 22 nM. For the same molecule, the Activity [31] was “inactive”, the Activity [32] was 44% and the clearance [6] was 15 mL/min/kg. For the same molecule, the Cmax [33] was 840 nM.

CC(C)(C)OC(=O)N1CCC(C2N[C@@H](c3nc(-c4ccccc4)c[nH]3)Cc3c2[nH]c2ccccc32)CC1 (stereo not given in full) showed an IC50 [3] of 7 nM and an IC50 [4] of 1000 nM.

For CCOCC1(COCC)N[C@@H](c2nc(-c3ccccc3)c[nH]2)Cc2c1[nH]c1ccccc21, the AUC/dose (Mus musculus [12]) was 0.06 µM·h/mg, the IC50 [5] was 1526 nM and the Vd [21] was 0.7 L/kg. It also gave a half-life [24] of 0.54 h, a bioavailability [30] of 4% and a clearance [6] of 31 mL/min/kg. The Cmax [33] was 130 nM.

O=S1(=O)CCC(C2N[C@@H](c3nc(-c4ccccc4)c[nH]3)Cc3c2[nH]c2ccccc32)CC1 (stereo not given in full) gave an IC50 [2] of 100 nM, an IC50 [3] of 120 nM and an IC50 [4] of 290 nM.
